This note sets out measurements from ChEMBL document CHEMBL4673340 (J Med Chem, 2020).

SMILES strings stand for the structures. Active and inactive are the calls of the source. The calls are words filed in the database; no cut-off is given here.

By IC50 is commonly meant the concentration needed to halve the response being measured. Read a low IC50 as greater potency in that assay. A word on the AUC(0-t): it is the area under the concentration-time curve up to a stated or last time point. Read a low AUC(0-t) as less exposure. The CL/F is clearance divided by bioavailability, as obtained after extravascular dosing. One may read the bioavailability as dose-corrected exposure relative to a reference, in per cent. Higher therefore signals good availability. In general, inhibition refers to the percentage by which the read-out fell short of the control. The low end stands for a response near the control, the high end for a response far below the control. For orientation: EC50 means the concentration needed to bring the measured effect to its halfway point.

The target in data set [1] is Poly [ADP-ribose] polymerase 2 (Homo sapiens, UniProt Q9UGN5). Kind of data set: Inhibition of PARP-2 (unknown origin) pre-incubated for 30 mins before addition of activated DNA and NAD by chemiluminescent assay.
Chain of Poly [ADP-ribose] polymerase 2 (Q9UGN5 whole entry): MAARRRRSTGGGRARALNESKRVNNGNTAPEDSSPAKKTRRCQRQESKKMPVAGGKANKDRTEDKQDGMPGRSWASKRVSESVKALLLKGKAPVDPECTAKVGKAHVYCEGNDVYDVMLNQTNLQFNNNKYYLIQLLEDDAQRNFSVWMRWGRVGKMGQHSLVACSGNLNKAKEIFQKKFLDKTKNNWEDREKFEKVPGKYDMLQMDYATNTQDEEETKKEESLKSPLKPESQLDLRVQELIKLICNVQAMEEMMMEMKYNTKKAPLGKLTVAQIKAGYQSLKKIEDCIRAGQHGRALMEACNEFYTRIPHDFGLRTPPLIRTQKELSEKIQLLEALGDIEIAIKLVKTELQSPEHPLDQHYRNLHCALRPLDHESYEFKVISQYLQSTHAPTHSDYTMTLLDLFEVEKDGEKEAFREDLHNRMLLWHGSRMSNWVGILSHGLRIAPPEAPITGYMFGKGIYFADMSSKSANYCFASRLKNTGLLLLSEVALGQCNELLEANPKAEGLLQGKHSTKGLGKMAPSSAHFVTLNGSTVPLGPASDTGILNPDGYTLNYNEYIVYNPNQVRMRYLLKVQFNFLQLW
Data set [2] is described as follows: AUC (0 to 24 hrs) in rat at 5 mg/kg, po by LC-MS/MS analysis. Type of data set: ADME, organism-based. Details: time < 24 hr, route oral, dose 5 mg/kg. The note with it: in vivo.
Data set [3] in a line: Clearance in rat at 5 mg/kg, po by LC-MS/MS analysis. It counts as ADME, organism-based. The note with it: in vivo.
Data set [4] in a line: Oral bioavailability in Sprague-Dawley rat at 5 mg/kg by LC-MS/MS analysis. Type of data set: ADME, organism-based. The note with it: in vivo. In short, it runs like this:
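Pharmacokinetics in Sprague-Dawley rats, three per group. iv 2 mg/kg in 38% DMA in water; po 5 mg/kg. Plasma was protein-precipitated, diluted with water and analysed by LC-MS/MS using an acetonitrile/0.1% formic acid gradient. Values are means of three rats.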

Data set [5] in a line: Clearance in mouse liver microsomes. Type of data set: ADME, Microsome. As to conditions: read-out: CLH. A general note: Microsomes from liver hold many membrane-bound enzymes, among them those of drug oxidation.
A further data set concerns the target hERG (KCNH2) (Homo sapiens, UniProt Q12809). Kind of data set: Inhibition of human ERG activity at 20 uM by functional cellular assay.
Data set [6] has as its target T1, Poly [ADP-ribose] polymerase 1 (Homo sapiens, UniProt P09874). Put plainly: Inhibition of human PARP-1 catalytic domain (662 to 1011 residues) expressed in Escherichia coli BL21(DE3) cells pre-incubated for 30 mins before addition of activated DNA and NAD by fluorescence based assay.
In data set [7] the target is T1, Poly [ADP-ribose] polymerase 1. Kind of data set: Inhibition of PARP-1 in human HeLa cells incubated for 18 hrs in presence of H2O2. It counts as cell-based.
Data set [8] can be described thus: Solubility of the compound. Type of data set: physicochemical.
The test system of another data set is MDA-MB-436. Kind of data set: Antitumor activity against human MDA-MB-436 cells xenografted in BALB/c nude mouse assessed as inhibition of tumor growth at 25 to 50 mg/kg, po BID for 28 days followed by treatment was interruption and monitored for additional 2 months. It counts as functional, organism-based. The note with it: dose 25-50 mg/kg, time 28.0 day. The method in brief:
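Female 8-week-old BALB/c nude mice receive 5 × 10⁶ cells in PBS:Matrigel 1:1 subcutaneously in the right flank. […] Tumors are then monitored 2 more months. Caliper volume V = 0.5ab² is taken twice weekly.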

Data set [9] deals with NCI-H209. Kind of data set: Antitumor activity against human NCI-H209 cells xenografted in BALB/c nude mouse assessed as PR rate at 50 mg/kg, po QD for 5 consecutive days at start of study and again 14 days later. Type of data set: functional. As to conditions: time 19 day. The method in brief:
(§1)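 Female BALB/c nude mice are implanted subcutaneously with 1 × 10⁷ H209 cells in cold PBS. At ~175 mm³ they are randomized into four groups of 8. TMZ is given orally in 0.5% MC at 10 mL/kg, QD on days 1–5 and 15–19. Caliper tumor volume (0.5ab²) is measured twice weekly and reported as mean ± SEM.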

Data set [10] relates to NCI-H209. Put plainly: Antitumor activity against human NCI-H209 cells xenografted in BALB/c nude mouse assessed as tumor relapse at 50 mg/kg, po QD for 5 consecutive days at start of study and again 14 days later and measured after 48 days. The note with it: time 19.0 day. Type of data set: functional, organism-based. In short, it runs like this: as §1
A general note: Xenograft models place foreign cells or tissue in a host animal.

For data set [11], the system named is NCI-H209. Put plainly: Antitumor activity against human NCI-H209 cells xenografted in BALB/c nude mouse assessed as inhibition of tumor growth at 50 mg/kg, po QD for 5 consecutive days at start of study and again 14 days later. Type of data set: functional, organism-based. As to conditions: time 19.0 day. In short, it runs like this:
as §1

T1 sequence (P09874 whole entry, the tested form may be a part): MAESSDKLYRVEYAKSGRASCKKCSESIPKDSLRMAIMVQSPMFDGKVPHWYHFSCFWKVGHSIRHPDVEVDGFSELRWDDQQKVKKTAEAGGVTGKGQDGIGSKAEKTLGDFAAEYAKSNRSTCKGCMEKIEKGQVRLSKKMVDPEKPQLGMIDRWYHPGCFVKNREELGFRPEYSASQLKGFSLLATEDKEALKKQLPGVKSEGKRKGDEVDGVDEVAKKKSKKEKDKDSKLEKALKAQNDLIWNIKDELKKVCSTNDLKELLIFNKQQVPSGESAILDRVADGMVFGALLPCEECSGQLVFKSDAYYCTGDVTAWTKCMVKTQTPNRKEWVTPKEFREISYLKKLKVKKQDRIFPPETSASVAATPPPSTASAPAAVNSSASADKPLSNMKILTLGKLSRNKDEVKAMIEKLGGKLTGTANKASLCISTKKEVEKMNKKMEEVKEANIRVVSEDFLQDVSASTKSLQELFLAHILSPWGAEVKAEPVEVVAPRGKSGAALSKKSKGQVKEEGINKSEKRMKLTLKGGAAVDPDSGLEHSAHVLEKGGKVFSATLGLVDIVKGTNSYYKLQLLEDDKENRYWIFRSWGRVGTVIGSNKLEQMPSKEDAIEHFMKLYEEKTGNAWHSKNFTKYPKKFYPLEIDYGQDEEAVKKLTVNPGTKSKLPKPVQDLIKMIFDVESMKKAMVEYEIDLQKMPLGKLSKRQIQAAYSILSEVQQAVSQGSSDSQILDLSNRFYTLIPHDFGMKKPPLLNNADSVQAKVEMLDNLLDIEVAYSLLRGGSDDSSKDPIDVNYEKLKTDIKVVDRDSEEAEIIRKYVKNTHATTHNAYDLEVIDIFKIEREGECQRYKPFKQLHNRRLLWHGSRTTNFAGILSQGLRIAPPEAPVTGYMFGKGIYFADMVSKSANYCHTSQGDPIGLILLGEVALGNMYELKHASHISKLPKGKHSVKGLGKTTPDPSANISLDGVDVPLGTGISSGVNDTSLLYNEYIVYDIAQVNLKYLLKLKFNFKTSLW
Chain of hERG (KCNH2) (Q12809 whole entry, the tested form may be a part): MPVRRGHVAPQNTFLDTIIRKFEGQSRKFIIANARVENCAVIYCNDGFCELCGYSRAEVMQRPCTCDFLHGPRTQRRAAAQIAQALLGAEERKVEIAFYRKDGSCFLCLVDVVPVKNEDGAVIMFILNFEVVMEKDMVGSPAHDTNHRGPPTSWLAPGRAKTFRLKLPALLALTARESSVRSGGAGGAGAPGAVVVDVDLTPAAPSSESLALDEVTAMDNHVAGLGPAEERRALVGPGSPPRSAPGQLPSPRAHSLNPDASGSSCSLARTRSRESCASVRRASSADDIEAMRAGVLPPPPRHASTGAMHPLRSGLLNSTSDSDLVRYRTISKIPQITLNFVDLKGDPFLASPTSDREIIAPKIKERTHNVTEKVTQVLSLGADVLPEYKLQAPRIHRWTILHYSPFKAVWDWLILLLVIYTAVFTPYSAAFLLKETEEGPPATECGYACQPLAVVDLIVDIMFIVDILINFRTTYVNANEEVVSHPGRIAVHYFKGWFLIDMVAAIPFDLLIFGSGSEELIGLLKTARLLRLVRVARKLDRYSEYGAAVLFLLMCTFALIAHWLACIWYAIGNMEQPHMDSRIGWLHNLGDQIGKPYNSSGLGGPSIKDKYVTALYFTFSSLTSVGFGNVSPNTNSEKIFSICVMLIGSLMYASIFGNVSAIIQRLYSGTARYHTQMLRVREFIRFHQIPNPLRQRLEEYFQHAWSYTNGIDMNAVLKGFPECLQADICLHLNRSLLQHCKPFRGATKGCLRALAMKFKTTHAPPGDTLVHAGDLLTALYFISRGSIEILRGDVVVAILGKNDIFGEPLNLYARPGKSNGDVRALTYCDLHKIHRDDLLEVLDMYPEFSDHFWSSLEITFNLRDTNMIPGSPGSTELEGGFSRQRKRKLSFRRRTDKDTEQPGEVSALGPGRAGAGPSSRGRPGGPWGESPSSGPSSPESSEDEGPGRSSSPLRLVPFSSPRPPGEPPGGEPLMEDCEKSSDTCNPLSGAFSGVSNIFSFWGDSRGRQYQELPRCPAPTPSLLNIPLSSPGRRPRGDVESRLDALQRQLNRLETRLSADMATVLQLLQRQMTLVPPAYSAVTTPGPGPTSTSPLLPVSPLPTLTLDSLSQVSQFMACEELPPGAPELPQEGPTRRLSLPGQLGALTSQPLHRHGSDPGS

`O=C1NN=C2CC(c3ccccc3)Cc3[nH]c4cc(F)cc1c4c32` (stereo not drawn) registered a half-maximal inhibitory concentration (IC50) in data set [1] of 1.8 nM. That is a single-digit nanomolar value.
The compound `CC(C)N1CC2=NNC(=O)c3cccc4[nH]c(c2c34)C1` came in with an area under the curve AUC(0-t) at 24 h in [2] of 141 ng·h/mL. Moreover, the apparent clearance CL/F in [3] came out at 114 mL/min/kg. Moreover, in data set [4], the bioavailability was 19%. Besides, in data set [5], the CLint scaled is 174 mL/min/kg. The inhibition at 20 µM on hERG (KCNH2) was 39%.
Consider `CN1CC2=NNC(=O)c3cc(F)cc4[nH]c(c2c34)C1`, for which the CLint scaled in [5] came out at 275 mL/min/kg.
`CC1CC2=NNC(=O)c3cc(F)cc4[nH]c(c2c34)C1` (stereo not drawn): the results for the IC50 in data set [6] and in data set [1] were 4.9 nM and 1.3 nM, respectively. Besides, the EC50 in data set [7] is 2.7 nM.
For the compound `CC1(C)CC2=NNC(=O)c3cccc4c3c2c(n4CCO)C1`, the half-maximal effective concentration (EC50) in [7] worked out at 176 nM.
Turning to `CC1(C)CC2=NNC(=O)c3cc(F)cc4[nH]c(c2c34)C1`, on hERG (KCNH2), the inhibition at 20 µM turned out to be 32%.
`CC1(C)CCc2[nH]c3cc(F)cc4c3c2C1=NNC4=O` displayed a half-maximal inhibitory concentration (IC50) in [6] of 28.8 nM. Further, in data set [7], the EC50 came out at 45.5 nM.
`O=C1NN=C2CN(C(=O)C3CC3)Cc3[nH]c4cccc1c4c32` gave a CL/F in data set [3] of 114 mL/min/kg. In addition, the CLint scaled in data set [5] turned out to be 250 mL/min/kg. The compound further registered an inhibition at 20 µM on hERG (KCNH2) of 12%.
In data set [1], `CC(C)C1CC2=NNC(=O)c3cc(F)cc4[nH]c(c2c34)C1` (stereo not drawn) displayed an IC50 of 0.7 nM.
Regarding `CCN(CC)CCn1c2c3c4c(cccc41)C(=O)NN=C3CC(C)(C)C2`, the solubility entry in [8] was “Soluble”. On hERG (KCNH2), this compound displayed an inhibition at 20 µM of 95%.
Turning to `CN(C)CCn1c2c3c4c(cc(F)cc41)C(=O)NN=C3CC(C)(C)C2`, the solubility result in [8] is “Soluble”. At hERG (KCNH2), this compound yielded an inhibition at 20 µM of 73%. Further, the IC50 in data set [1] was determined as 0.3 nM.
`CC1(C)CC2=NNC(=O)c3cccc4c3c2c(n4CCN2CCCC2)C1`: the solubility entry in data set [8] is reported as “Soluble”. This compound came in with an inhibition at 20 µM against hERG (KCNH2) of 97%.
In the case of `O=C1NN=C2CCCCc3[nH]c4cc(F)cc1c4c32`, in data set [1], the 50% inhibitory concentration (IC50) turned out to be 0.7 nM.
`CC(C)(N)C(=O)N1CC2=NNC(=O)c3cccc4[nH]c(c2c34)C1` came in with an inhibition at 20 µM against hERG (KCNH2) of 43%.
As for `CN(C)CCn1c2c3c4c(cccc41)C(=O)NN=C3CC(C)(C)C2`, in [8], the solubility result is “Soluble”. Besides, the inhibition at 20 µM at hERG (KCNH2) turned out to be 77%. Further, the IC50 in data set [1] came to 0.3 nM.
Turning to `CC1(C)CC2=NNC(=O)c3cccc4c3c2c(n4CCN2CCCCC2)C1`, the solubility result in [8] is recorded as “Soluble”. The inhibition at 20 µM against hERG (KCNH2) is 92%.
For the compound `CC12CCCN1Cc1[nH]c3cc(F)cc4c3c1C2=NNC4=O` (stereo not drawn), inhibition in data set [6] was half-maximal at 73 nM (IC50). Also, in data set [7], the EC50 was determined as 54.7 nM.
In the case of `NC1(C(=O)N2CC3=NNC(=O)c4cc(F)cc5[nH]c(c3c45)C2)CC1`, in data set [6], the half-inhibitory concentration (IC50) worked out at 9.9 nM. Further, the EC50 in [7] was determined as 22 nM.
For `O=C1NN=C2CN(C(=O)[C@@H]3CCCN3)Cc3[nH]c4cc(F)cc1c4c32` the same measures were 6.6 nM and 11.7 nM.
With `O=C1NN=C2CN(S(=O)(=O)C3CC3)Cc3[nH]c4cc(F)cc1c4c32`, the 50% inhibitory concentration (IC50) in data set [6] turned out to be 8 nM. In data set [7], the EC50 was 9.3 nM.
`O=C1NN=C2CN(C(=O)C3(c4ccccc4)CC3)Cc3[nH]c4cc(F)cc1c4c32` came in with an IC50 in [6] of 28.1 nM. In addition, in [7], the 50% effective concentration (EC50) is 24.1 nM. Further, in [3], the CL/F was found to be 71 mL/min/kg.
`CNCCn1c2c3c4c(cccc41)C(=O)NN=C3CC(C)(C)C2` displayed an IC50 in data set [6] of 7 nM. The EC50 in data set [7] is 0.5 nM.
Turning to `CC1(C)C(=O)C2=NNC(=O)c3cc(F)cc4[nH]c(c2c34)C1=O`, half-maximal inhibition in data set [6] (IC50) was put at 13.1 nM. Moreover, the EC50 in data set [7] is 76.1 nM.
The compound `CC1(C(=O)N2CC3=NNC(=O)c4cc(F)cc5[nH]c(c3c45)C2)CC1` came in with an IC50 in [6] of 9.8 nM. Moreover, the concentration giving a half-maximal response (EC50) in data set [7] turned out to be 15.4 nM.
On to `O=C1NN=C2CN(C(=O)C3(O)CC3)Cc3[nH]c4cc(F)cc1c4c32`, for which the IC50 in data set [6] was determined as 4.7 nM. Also, the EC50 in data set [7] amounted to 3.5 nM.
As for `CC1(C)C(C(=O)N2CC3=NNC(=O)c4cc(F)cc5[nH]c(c3c45)C2)C1(C)C`, in [6], it took 17.9 nM to reach half-maximal inhibition (IC50). In addition, the EC50 in data set [7] was 16.6 nM.
Take `O=C(c1cc(Cc2n[nH]c(=O)c3ccccc23)ccc1F)N1CCN(C(=O)C2CC2)CC1` [OLAPARIB]: the TGI result in the data set on MDA-MB-436 was “Active”. Besides, the bioavailability in data set [4] was found to be 10%.
With `Cn1nnc2c(C(N)=O)ncn2c1=O` [TEMOZOLOMIDE], the Activity in the data set with NCI-H209 [9] worked out at 13%. For the same compound, the result in the data set with NCI-H209 [10] was inactive. Moreover, in the data set on NCI-H209 [11], the TGI entry was “Active”.
